Columns and labels:
SF-295 = test: Growth inhibition of human SF295 cells assessed as cell growth at 10 uM after 48 hrs by sulforhodamine B assay; type: functional; conditions: SF-295, 48 h, read-out: Activity
In short: (§1)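 Single-dose NCI-60 screen: adherent cells in RPMI 1640 with 5% FBS were exposed to 10 µM for 48 h at 37 °C after a 24 h preincubation. They were fixed in situ with cold TCA (10% final), stained with 0.4% SRB in 1% acetic acid, solubilized in 10 mM Tris base, and read at 515 nm. Percent growth was taken relative to time-zero and control plates.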

MCF7 [1] = test: Growth inhibition of human MCF7 cells assessed as cell growth at 10 uM after 48 hrs by sulforhodamine B assay; type: functional; conditions: MCF7, 48 h, read-out: Activity; in short: as §1
NCI-H460 = test: Growth inhibition of human NCI-H460 cells after 48 hrs by sulforhodamine B assay; type: functional; conditions: NCI-H460, 48 h
In short: (§2)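 NCI-60 panel cells grown in RPMI 1640 with 5% FBS and 2 mM L-glutamine, seeded at 5000–40,000 cells/well and preincubated 24 h. Five 10-fold dilutions (0.001–100 µM) from DMSO stocks were added for 48 h at 37 °C. Adherent cells were fixed with cold TCA (10% final) for 60 min at 4 °C, stained with 0.4% SRB, and read at 515 nm. GI50 was set where 100×(T−T0)/(C−T0)=50.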

OVCAR-5 = test: Growth inhibition of human OVCAR5 cells assessed as cell growth at 10 uM after 48 hrs by sulforhodamine B assay; type: functional; conditions: OVCAR-5, 48 h, read-out: Activity; in short: as §1
CCRF-CEM = test: Growth inhibition of human CCRF-CEM cells after 48 hrs by sulforhodamine B assay; type: functional
In short: (§3)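 NCI-60 screen: cells in RPMI 1640 with 5% FBS and 2 mM glutamine, 5000–40,000 cells/well, preincubated 24 h. Five concentrations (10-fold dilutions; 100 to 0.001 µM) applied for 48 h at 37 °C. TCA fixation, SRB stain, absorbance at 515 nm. Time-zero plates included; GI50 where 100×(T−T0)/(C−T0)=50.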

SN12C = test: Growth inhibition of human SN12C cells assessed as cell growth at 10 uM after 48 hrs by sulforhodamine B assay; type: functional; conditions: read-out: Activity
In short: (§4)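 Single-dose NCI-60 test at 10 µM. Cells were grown in RPMI 1640 with 5% FBS and 2 mM L-glutamine, preincubated 24 h, with T0 plates TCA-fixed. Exposure was 48 h at 37 °C, 5% CO2. Cells were fixed with cold TCA (final 10%, 4 °C, 60 min), stained with SRB and read at 515 nm. Percent growth was taken relative to T0 and untreated control; negative values denote cell kill.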

A498 = test: Growth inhibition of human A498 cells after 48 hrs by sulforhodamine B assay; type: functional; conditions: A498, 48 h; in short: as §3
[2] = Antiproliferative activity against mouse +SA cells by MTT assay; type: functional, cell-based; conditions: +SA cell
In short: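 Mouse +SA mammary epithelial cells in serum-free DMEM/F12 with BSA, transferrin, insulin and EGF. Compounds from DMSO stock conjugated to BSA (overnight, 37 °C); 0–40 µM, final DMSO <0.1%. MTT 0.42 mg/mL for 4 h at 37 °C, isopropanol solubilization, OD 570 nm. Cell number from a standard curve; IC50 by non-linear regression.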

RPMI-8226 = test: Growth inhibition of human RPMI8226 cells after 48 hrs by sulforhodamine B assay; type: functional; conditions: RPMI-8226, 48 h
In short: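 NCI-60 suspension lines in RPMI 1640 with 5% FBS and 2 mM L-glutamine, preincubated 24 h. A five-concentration 10-fold series (0.001–100 µM) was given for 48 h at 37 °C. Settled cells were fixed with 80% TCA (16% final), stained with SRB, and read at 515 nm. GI50 was taken where 100×(T−T0)/(C−T0)=50, with T0 plates fixed at drug addition.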

UACC-257 = test: Growth inhibition of human UACC257 cells assessed as cell growth at 10 uM after 48 hrs by sulforhodamine B assay; type: functional; conditions: UACC-257, 48 h, read-out: Activity; in short: as §4
IGROV-1 = test: Growth inhibition of human IGROV1 cells assessed as cell growth at 10 uM after 48 hrs by sulforhodamine B assay; type: functional; conditions: IGROV-1, 48 h, read-out: Activity
In short: (§5)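 NCI-60 single-dose screen at 10 µM: cells in RPMI 1640 with 5% FBS, preincubated 24 h, then exposed 48 h at 37 °C. TCA fixation (16% final for suspension cells), SRB staining, absorbance 515 nm. Percent growth relative to time-zero and untreated control plates; negative values indicate cell kill.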

OVCAR-4 = test: Growth inhibition of human OVCAR4 cells after 48 hrs by sulforhodamine B assay; type: functional; conditions: OVCAR-4, 48 h; in short: as §2
M14 = test: Growth inhibition of human M14 cells after 48 hrs by sulforhodamine B assay; type: functional; conditions: M14, 48 h; in short: as §3
LOX IMVI = test: Growth inhibition of human LOXIMVI cells after 48 hrs by sulforhodamine B assay; type: functional; in short: as §3
MDA-MB-468 = test: Growth inhibition of human MDA-MB-468 cells assessed as cell growth at 10 uM after 48 hrs by sulforhodamine B assay; type: functional; conditions: MDA-MB-468, 48 h, read-out: Activity; in short: as §1
MCF7 [3] = test: Antiproliferative activity against human MCF7 cells by MTT assay; type: functional, cell-based
In short: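 Cells plated at 8 × 10^3/well (MDA-MB-231) or 10^4/well (MCF7) in 96-well plates. Compounds fed in media with 5% FBS (MDA-MB-231) or 1% FBS (MCF7). MTT read-out of viable cells.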

[4] = Growth inhibition of human HCC2998 cells after 48 hrs by sulforhodamine B assay; type: functional; conditions: HCC 2998, 48 h; in short: as §3
[5] = Growth inhibition of human EKVX cells after 48 hrs by sulforhodamine B assay; type: functional; in short: as §3
NCI-H226 = test: Growth inhibition of human NCI-H226 cells assessed as cell growth at 10 uM after 48 hrs by sulforhodamine B assay; type: functional; conditions: NCI-H226, 48 h, read-out: Activity; in short: as §1
HOP-92 = test: Growth inhibition of human HOP92 cells after 48 hrs by sulforhodamine B assay; type: functional; conditions: HOP-92, 48 h; in short: as §3
DU-145 = test: Growth inhibition of human DU145 cells assessed as cell growth at 10 uM after 48 hrs by sulforhodamine B assay; type: functional; conditions: DU-145, 48 h, read-out: Activity; in short: as §5
BT-549 = test: Growth inhibition of human BT549 cells after 48 hrs by sulforhodamine B assay; type: functional; conditions: BT-549, 48 h; in short: as §3
HT-29 = test: Growth inhibition of human HT-29 cells assessed as cell growth at 10 uM after 48 hrs by sulforhodamine B assay; type: functional; conditions: HT-29, 48 h, read-out: Activity; in short: as §5
[6] = Growth inhibition of human EKVX cells assessed as cell growth at 10 uM after 48 hrs by sulforhodamine B assay; type: functional; conditions: read-out: Activity; in short: as §5

CC(C)=CCC/C(C)=C/CC/C(C)=C/CC[C@]1(C)CCc2c3c(cc(C)c2O1)OCN(CCCCCCO)C3
growth at 10 µM (SF-295): -74.7% | growth at 10 µM (MCF7 [1]): -90.4% | GI50 (NCI-H460): 692 nM | growth at 10 µM (OVCAR-5): 33.4% | GI50 (CCRF-CEM): 866 nM | growth at 10 µM (SN12C): 40.3% | GI50 (A498): 4880 nM | IC50 [2]: 1300 nM | GI50 (RPMI-8226): 1110 nM | growth at 10 µM (UACC-257): 90.5% | growth at 10 µM (IGROV-1): -73.7% | GI50 (OVCAR-4): 518 nM | GI50 (M14): 979 nM | GI50 (LOX IMVI): 636 nM | growth at 10 µM (MDA-MB-468): -84.5% | IC50 (MCF7 [3]): > 20000 nM | GI50 [4]: 663 nM | GI50 [5]: 5310 nM | growth at 10 µM (NCI-H226): 92.5% | GI50 (HOP-92): 1050 nM | growth at 10 µM (DU-145): 10.7% | GI50 (BT-549): 6150 nM | growth at 10 µM (HT-29): -25.8%

CC(C)=CCC/C(C)=C/CC/C(C)=C/CC[C@]1(C)CCc2c3c(c(C)c(C)c2O1)OCN(CCCCCCO)C3
growth at 10 µM (SF-295): 61.7% | growth at 10 µM (MCF7 [1]): -69.5% | GI50 (NCI-H460): 3150 nM | growth at 10 µM (OVCAR-5): 39% | GI50 (CCRF-CEM): 2730 nM | growth at 10 µM (SN12C): 66.5% | GI50 (A498): 2590 nM | IC50 [2]: 2100 nM | GI50 (RPMI-8226): 3360 nM | growth at 10 µM (UACC-257): 104% | growth at 10 µM (IGROV-1): -23.6% | GI50 (OVCAR-4): 2490 nM | GI50 (M14): 3110 nM | GI50 (LOX IMVI): 2830 nM | growth at 10 µM (MDA-MB-468): -46.7% | IC50 (MCF7 [3]): > 20000 nM | GI50 [4]: 2620 nM | GI50 [5]: 2660 nM | growth at 10 µM (NCI-H226): 97.3% | GI50 (HOP-92): 1890 nM | growth at 10 µM (DU-145): 77% | GI50 (BT-549): 4180 nM | growth at 10 µM (HT-29): 17.4%

CC(C)=CCC/C(C)=C/CC/C(C)=C/CC[C@]1(C)CCc2c3c(cc(C)c2O1)OCN(CCCCO)C3
growth at 10 µM (SF-295): 57.3% | growth at 10 µM (MCF7 [1]): -81.2% | GI50 (NCI-H460): 6180 nM | growth at 10 µM (OVCAR-5): 6.91% | GI50 (CCRF-CEM): 14500 nM | growth at 10 µM (SN12C): 19.3% | GI50 (A498): 14800 nM | IC50 [2]: 1800 nM | GI50 (RPMI-8226): 20400 nM | growth at 10 µM (UACC-257): 98.1% | growth at 10 µM (IGROV-1): -15.1% | GI50 (OVCAR-4): 16400 nM | GI50 (M14): 21000 nM | GI50 (LOX IMVI): 11300 nM | growth at 10 µM (MDA-MB-468): -63.2% | IC50 (MCF7 [3]): 16300 nM | GI50 [4]: 9780 nM | GI50 [5]: 19600 nM | growth at 10 µM (NCI-H226): 99.3% | growth at 10 µM [6]: 85.4% | GI50 (HOP-92): 10100 nM | growth at 10 µM (DU-145): 2.95% | GI50 (BT-549): 20200 nM | growth at 10 µM (HT-29): 2.06%

CC(C)=CCC/C(C)=C/CC/C(C)=C/CC[C@]1(C)CCc2c3c(cc(C)c2O1)OCN(CCCCCCCCO)C3
growth at 10 µM (SF-295): -83.8% | growth at 10 µM (MCF7 [1]): -93.3% | GI50 (NCI-H460): 710 nM | growth at 10 µM (OVCAR-5): -70.8% | GI50 (CCRF-CEM): 865 nM | growth at 10 µM (SN12C): -70.7% | GI50 (A498): 4710 nM | IC50 [2]: 790 nM | GI50 (RPMI-8226): 1220 nM | growth at 10 µM (UACC-257): 99% | growth at 10 µM (IGROV-1): -79.9% | GI50 (OVCAR-4): 585 nM | GI50 (M14): 1140 nM | GI50 (LOX IMVI): 622 nM | growth at 10 µM (MDA-MB-468): -90.7% | IC50 (MCF7 [3]): > 20000 nM | GI50 [4]: 583 nM | GI50 [5]: 2980 nM | growth at 10 µM (NCI-H226): 50.2% | growth at 10 µM [6]: -53.4% | GI50 (HOP-92): 1840 nM | growth at 10 µM (DU-145): -57.7% | GI50 (BT-549): 5690 nM | growth at 10 µM (HT-29): -77.2%

CC(C)=CCC/C(C)=C/CC/C(C)=C/CC[C@]1(C)CCc2c3c(c(C)c(C)c2O1)OCN(CCCCCCCCO)C3
growth at 10 µM (SF-295): 48.1% | growth at 10 µM (MCF7 [1]): 4.37% | GI50 (NCI-H460): 3250 nM | growth at 10 µM (OVCAR-5): 72.8% | GI50 (CCRF-CEM): 3340 nM | growth at 10 µM (SN12C): 65.8% | GI50 (A498): 2320 nM | IC50 [2]: 1400 nM | GI50 (RPMI-8226): 3130 nM | growth at 10 µM (UACC-257): 119% | growth at 10 µM (IGROV-1): -53.1% | GI50 (OVCAR-4): 2810 nM | GI50 (M14): 3020 nM | GI50 (LOX IMVI): 3290 nM | growth at 10 µM (MDA-MB-468): -12.6% | IC50 (MCF7 [3]): > 20000 nM | GI50 [4]: 2730 nM | GI50 [5]: 3040 nM | growth at 10 µM (NCI-H226): 91.6% | GI50 (HOP-92): 2170 nM | growth at 10 µM (DU-145): 73.1% | GI50 (BT-549): 3390 nM | growth at 10 µM (HT-29): 31.1%

Source: ChEMBL document CHEMBL2380254, “Optimization of tocotrienols as antiproliferative and antimigratory leads” (Eur J Med Chem, 2013)
